Laboratory results reported in ChEMBL document CHEMBL5252514, “Conopeptide-Derived κ-Opioid Agonists (Conorphins): Potent, Selective, and Metabolic Stable Dynorphin A Mimetics with Antinociceptive Properties” (J Med Chem, 2016).
Where a SMILES comes first, the peptide text is derived from it.

Key:
[1] = Metabolic stability in Wistar rat plasma assessed as half life by HPLC analysis; assay type: ADME, cell-free
Outline: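 Peptide at 1 mg/mL in sterile PBS pH 7.4 was mixed 1:1 with thawed, centrifuged Wistar rat plasma supernatant and incubated at 37°C in triplicate. Samples at 0, 1, 2, 3, 4, 6 and 24 h were quenched with acetonitrile and then 2% TFA/water, and analysed by HPLC with inline electrospray MS.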

[2] = molecular target: Kappa-type opioid receptor (Homo sapiens, UniProt P41145); assay: Displacement of [3H]U69593 from human kappa opioid receptor expressed in CHO-K1 cells incubated for 1 hr by 1450 microbeta scintillation counter analysis; assay type: cell-based
Sequence of Kappa-type opioid receptor (P41145 whole entry): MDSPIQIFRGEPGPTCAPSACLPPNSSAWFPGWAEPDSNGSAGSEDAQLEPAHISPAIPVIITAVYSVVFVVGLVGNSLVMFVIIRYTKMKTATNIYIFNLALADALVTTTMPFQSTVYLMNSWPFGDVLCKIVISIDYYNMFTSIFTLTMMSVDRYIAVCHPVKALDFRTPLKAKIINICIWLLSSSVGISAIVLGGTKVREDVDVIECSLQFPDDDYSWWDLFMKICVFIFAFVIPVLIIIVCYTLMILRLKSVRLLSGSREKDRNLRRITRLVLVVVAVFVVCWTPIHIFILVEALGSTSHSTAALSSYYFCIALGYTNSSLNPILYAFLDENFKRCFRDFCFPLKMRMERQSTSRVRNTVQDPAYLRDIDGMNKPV
Outline: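 Membranes from transiently KOR-transfected CHO-K1 cells (~2 µg/well) used in SPA with 3H-U69,593 (1 nM). Competitor ranged 1 pM–10 µM in 50 mM Tris-HCl pH 7.4, 5 mM MgCl2, 0.1% BSA. Incubated 1 h at room temperature with shaking. Nonspecific binding defined with 10 µM dynorphin A. Sigmoidal dose-response fit; at least three independent experiments in triplicate.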

SMILES: N=C(N)NCCC[C@H](NC(=O)[C@H](CCCNC(=N)N)NC(=O)[C@@H]1CSSC[C@H](NC(=O)[C@@H](N)CC(N)=O)C(=O)N1)C(=O)N[C@@H](CCC(N)=O)C(=O)N[C@@H](CC1CCCCC1)C(=O)N[C@H]1CSSC[C@@H](C(N)=O)NC1=O (HELM PEPTIDE1{N.C.C.R.R.Q.[Cha].C.C.[am]}$PEPTIDE1,PEPTIDE1,2:R3-3:R3|PEPTIDE1,PEPTIDE1,8:R3-9:R3$$$V2.0)
- half-life [1]: < 0.25 h
- Ki [2]: 1.3 nM

SMILES: N=C(N)NCCC[C@@H](NC(=O)[C@@H](CCCNC(=N)N)NC(=O)[C@@H]1CCCN1C(=O)c1ccc(O)cc1)C(=O)N[C@@H](CCC(N)=O)C(=O)N[C@@H](CS)C(=O)N[C@@H](CC1CCCCC1)C(=O)N[C@H]1CSSC[C@@H](C(N)=O)NC1=O
- half-life [1]: 2 h
- Ki [2]: 1.2 nM

SMILES: N=C(N)NCCC[C@@H](NC(=O)[C@@H]1CCC(=O)N1)C(=O)N[C@H](CCCNC(=N)N)C(=O)N[C@@H](CCC(N)=O)C(=O)N[C@@H](CC1CCCCC1)C(=O)N[C@H]1C[Se]SC[C@@H](C(N)=O)NC1=O
- half-life [1]: 6 h
- Ki [2]: 7.8 nM

SMILES: CC[C@H](C)[C@H](NC(=O)[C@H](CCC(N)=O)NC(=O)[C@H](CCCNC(=N)N)NC(=O)[C@@H](N)CCCNC(=N)N)C(=O)N[C@H]1CSSC[C@@H](C(N)=O)NC1=O (HELM PEPTIDE1{R.R.Q.I.C.C.[am]}$PEPTIDE1,PEPTIDE1,5:R3-6:R3$$$V2.0)
- half-life [1]: 0.75 h
- Ki [2]: 270 nM

SMILES: N=C(N)NCCC[C@H](NC(=O)[C@@H]1CCC(=O)N1)C(=O)N[C@H](CCCNC(=N)N)C(=O)N[C@@H](CCC(N)=O)C(=O)N[C@@H](CC1CCCCC1)C(=O)N[C@H]1CSSC[C@@H](C(N)=O)NC1=O
- half-life [1]: 20 h
- Ki [2]: 16.1 nM

SMILES: N=C(N)NCCC[C@@H](NC(=O)[C@@H]1CCC(=O)N1)C(=O)N[C@H](CCCNC(=N)N)C(=O)N[C@@H](CCC(N)=O)C(=O)N[C@@H](CC1CCCCC1)C(=O)N[C@H]1CCSSCC[C@@H](C(N)=O)NC1=O
- Ki [2]: 241 nM

SMILES: N=C(N)NCCC[C@@H](NC(=O)[C@@H](CCCNC(=N)N)NC(=O)[C@@H]1CCCN1C(=O)c1ccccc1)C(=O)N[C@@H](CCC(N)=O)C(=O)N[C@@H](CC1CCCCC1)C(=O)N[C@H]1CC(=O)NC[C@@H](C(N)=O)NC1=O
- Ki [2]: 233 nM

SMILES: CC[C@H](C)[C@H](NC(=O)[C@H](CCC(N)=O)NC(=O)[C@H](C)NC(=O)[C@H](CCCNC(=N)N)NC(=O)[C@@H]1CSSC[C@H](NC(=O)[C@@H](N)CC(N)=O)C(=O)N1)C(=O)N[C@H]1CSSC[C@@H](C(N)=O)NC1=O (HELM PEPTIDE1{N.C.C.R.A.Q.I.C.C.[am]}$PEPTIDE1,PEPTIDE1,2:R3-3:R3|PEPTIDE1,PEPTIDE1,8:R3-9:R3$$$V2.0)
- Ki [2]: 406 nM

SMILES: CC[C@H](C)[C@H](NC(=O)[C@H](CCC(N)=O)NC(=O)[C@H](Cc1c[nH]cn1)NC(=O)[C@H](CCCNC(=N)N)NC(=O)[C@@H]1CSSC[C@H](NC(=O)[C@@H](N)CC(N)=O)C(=O)N1)C(=O)N[C@H]1CSSC[C@@H](C(N)=O)NC1=O (HELM PEPTIDE1{N.C.C.R.H.Q.I.C.C.[am]}$PEPTIDE1,PEPTIDE1,2:R3-3:R3|PEPTIDE1,PEPTIDE1,8:R3-9:R3$$$V2.0)
- Ki [2]: 85 nM

SMILES: N=C(N)NCCC[C@@H](NC(=O)c1cccc(Cl)c1)C(=O)N[C@H](CCCNC(=N)N)C(=O)N[C@@H](CCC(N)=O)C(=O)N[C@@H](CC1CCCCC1)C(=O)N[C@H]1CSSC[C@@H](C(N)=O)NC1=O
- Ki [2]: 6.7 nM

SMILES: N=C(N)NCCC[C@@H](NC(=O)c1ccc(F)cc1)C(=O)N[C@H](CCCNC(=N)N)C(=O)N[C@@H](CCC(N)=O)C(=O)N[C@@H](CC1CCCCC1)C(=O)N[C@H]1CSSC[C@@H](C(N)=O)NC1=O
- Ki [2]: 5.4 nM

SMILES: N=C(N)NCCC[C@@H](NC(=O)[C@@H](CCCNC(=N)N)NC(=O)[C@@H]1CCCN1C(=O)c1ccc(Cl)cc1)C(=O)N[C@@H](CCC(N)=O)C(=O)N[C@@H](CC1CCCCC1)C(=O)N[C@H]1CSSC[C@@H](C(=O)O)NC1=O
- Ki [2]: 795 nM

SMILES: N=C(N)NCCC[C@@H](NC(=O)[C@@H](CCCNC(=N)N)NC(=O)[C@@H]1CCCN1C(=O)c1ccccc1)C(=O)N[C@@H](Cc1ccccc1)C(=O)N[C@@H](CC1CCCCC1)C(=O)N[C@H]1CSSC[C@@H](C(N)=O)NC1=O
- Ki [2]: 0.59 nM

SMILES: CC(C)[C@H](NC(=O)[C@H](CCC(N)=O)NC(=O)[C@H](CCCNC(=N)N)NC(=O)[C@H](CCCNC(=N)N)NC(=O)[C@@H]1CSSC[C@H](NC(=O)[C@@H](N)CC(N)=O)C(=O)N1)C(=O)N[C@H]1CSSC[C@@H](C(N)=O)NC1=O (HELM PEPTIDE1{N.C.C.R.R.Q.V.C.C.[am]}$PEPTIDE1,PEPTIDE1,2:R3-3:R3|PEPTIDE1,PEPTIDE1,8:R3-9:R3$$$V2.0)
- Ki [2]: 664 nM

SMILES: CC[C@H](C)[C@H](NC(=O)[C@H](CCC(N)=O)NC(=O)[C@H](CCCNC(=N)N)NC(=O)[C@H](CCCCN)NC(=O)[C@@H]1CSSC[C@H](NC(=O)[C@@H](N)CC(N)=O)C(=O)N1)C(=O)N[C@H]1CSSC[C@@H](C(N)=O)NC1=O (HELM PEPTIDE1{N.C.C.K.R.Q.I.C.C.[am]}$PEPTIDE1,PEPTIDE1,2:R3-3:R3|PEPTIDE1,PEPTIDE1,8:R3-9:R3$$$V2.0)
- Ki [2]: 426 nM

SMILES: N=C(N)NCCC[C@@H](NC(=O)[C@@H]1CCC(=O)N1)C(=O)N[C@H](CCCNC(=N)N)C(=O)N[C@@H](CCC(N)=O)C(=O)N[C@@H](CC1CCCCC1)C(=O)N[C@H]1CSSCC[C@@H](C(N)=O)NC1=O
- Ki [2]: 1570 nM

SMILES: N=C(N)NCCC[C@@H](NC(=O)[C@@H](CCCNC(=N)N)NC(=O)[C@@H]1CCCN1C(=O)c1ccccc1)C(=O)N[C@@H](CO)C(=O)N[C@@H](CC1CCCCC1)C(=O)N[C@H]1CSSC[C@@H](C(N)=O)NC1=O
- Ki [2]: 0.42 nM

SMILES: N=C(N)NCCC[C@@H](NC(=O)[C@@H](CCCNC(=N)N)NC(=O)[C@@H]1CCCN1C(=O)c1ccccc1)C(=O)N[C@@H](CCC(N)=O)C(=O)N[C@@H](CC1CCCCC1)C(=O)N1C[C@@H]2C[C@H]1C(=O)N[C@H](C(N)=O)CSS2
- Ki [2]: 786 nM

SMILES: CC[C@H](C)[C@H](NC(=O)[C@H](CCCNC(=N)N)NC(=O)[C@H](CCCNC(=N)N)NC(=O)[C@H](CC(C)C)NC(=O)[C@H](Cc1ccccc1)NC(=O)CNC(=O)CNC(=O)[C@@H](N)Cc1ccc(O)cc1)C(=O)N[C@@H](CCCNC(=N)N)C(=O)N1CCC[C@H]1C(=O)N[C@@H](CCCCN)C(=O)N[C@@H](CC(C)C)C(=O)N[C@@H](CCCCN)C(=O)N[C@@H](Cc1c[nH]c2ccccc12)C(=O)N[C@@H](CC(=O)O)C(=O)N[C@@H](CC(N)=O)C(=O)N[C@@H](CCC(N)=O)C(N)=O
- half-life [1]: 2 h

SMILES: CC[C@H](C)[C@H](NC(=O)[C@H](CCC(N)=O)NC(=O)[C@H](CCCNC(N)=O)NC(=O)[C@H](CCCNC(=N)N)NC(=O)[C@@H]1CSSC[C@H](NC(=O)[C@@H](N)CC(N)=O)C(=O)N1)C(=O)NC1CSSC[C@@H](C(N)=O)NC1=O (single isomer, unassigned)
- Ki [2]: 387 nM

SMILES: N=C(N)NCCC[C@@H](NC(=O)[C@@H]1CCC(=O)N1)C(=O)N[C@H](CCCNC(=N)N)C(=O)N[C@@H](CCC(N)=O)C(=O)N[C@@H](CC1CCCCC1)C(=O)N[C@H]1CCSSC[C@@H](C(N)=O)NC1=O
- Ki [2]: 783 nM

SMILES: C[C@H](NC(=O)[C@@H](CCCNC(=N)N)NC(=O)[C@@H](CCCNC(=N)N)NC(=O)[C@@H]1CCCN1C(=O)c1ccccc1)C(=O)N[C@@H](CC1CCCCC1)C(=O)N[C@H]1CSSC[C@@H](C(N)=O)NC1=O
- Ki [2]: 0.29 nM

SMILES: CC[C@H](C)[C@@H]1NC(=O)[C@H](CCC(N)=O)NC(=O)[C@H](CCCNC(=N)N)NC(=O)[C@H](CCCNC(=N)N)NC(=O)[C@@H]2CSSC[C@H](NC1=O)C(=O)N[C@H](C(N)=O)CSSC[C@H](NC(=O)[C@@H](N)CC(N)=O)C(=O)N2 (HELM PEPTIDE1{N.C.C.R.R.Q.I.C.C.[am]}$PEPTIDE1,PEPTIDE1,2:R3-9:R3|PEPTIDE1,PEPTIDE1,3:R3-8:R3$$$V2.0)
- Ki [2]: 580 nM
